Experimental data from ChEMBL document CHEMBL5724801, “EUbOPEN Chemogenomics Library - Multiplex” (2024).
Values joined by “and” are separate entries in the source; they are usually repeats but may differ in a detail not shown here. Equal entries are not always repeated.

Tested on: HEK-293T
Experiment: Multiplex assay against HEK293T
Format: toxicity, cell-based
Details: human
Summary of the method: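 Compound was added to live cells that had been stained at seeding with Hoechst33342, BioTracker Green Microtubule Cytoskeleton Dye, MitoTracker Red and Annexin V Alexa Fluor 680, and imaging followed on a CQ1 microscope at 37°C and 5% CO2. CellPathfinder machine-learning gating divided cells into Hoechst high-intensity objects or normal cells, normal cells into healthy, pyknosed or fragmented nuclei, and pyknosed cells into mitotic or apoptotic. Tubulin, mitochondrial-mass and membrane-permeability phenotypes are per cents of healthy-nucleus cells.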

[1] = 12 h, 1 µM, compound concentration 1 uM
[2] = 12 h, 10 µM, compound concentration 10 uM
[3] = 24 h, 1 µM, compound concentration 1 uM
[4] = 24 h, 10 µM, compound concentration 10 uM
[5] = 48 h, 1 µM, compound concentration 1 uM
[6] = 48 h, 10 µM, compound concentration 10 uM

SMILES: COc1cc2nc(N3CCN(C(=O)c4ccco4)CC3)nc(N)c2cc1OC.Cl [PRAZOSIN HYDROCHLORIDE]
- Population Apoptotic (%) [1]: 32% and 56%
- Population Fragmented Nuclei (%) [1]: 10% and 6%
- Population Healthy Nuclei (%) [1]: 77%
- Population Hoechst High Intensity Objects (%) [1]: 6%
- Population Membrane Permeable-Phenotype (%) [1]: 0%
- Population Mitochondria Different-Phenotype (%) [1]: 35% and 66%
- Population Mitotic Cells (%) [1]: 67% and 43%
- Population Normal (%) [1]: 93%
- Population Pyknosed Nuclei (%) [1]: 11% and 16%
- Population Tubulin-Different-Phenotype (%) [1]: 23% and 22%
- Total Cell Count [1]: 448 and 290
- Population Apoptotic (%) [2]: 38% and 55%
- Population Fragmented Nuclei (%) [2]: 9% and 5%
- Population Healthy Nuclei (%) [2]: 75% and 77%
- Population Hoechst High Intensity Objects (%) [2]: 10% and 9%
- Population Membrane Permeable-Phenotype (%) [2]: 0%
- Population Mitochondria Different-Phenotype (%) [2]: 62% and 61%
- Population Mitotic Cells (%) [2]: 61% and 44%
- Population Normal (%) [2]: 89% and 90%
- Population Pyknosed Nuclei (%) [2]: 14% and 16%
- Population Tubulin-Different-Phenotype (%) [2]: 45% and 25%
- Total Cell Count [2]: 348 and 404
- Population Apoptotic (%) [3]: 38% and 51%
- Population Fragmented Nuclei (%) [3]: 9%
- Population Healthy Nuclei (%) [3]: 82% and 80%
- Population Hoechst High Intensity Objects (%) [3]: 3% and 5%
- Population Membrane Permeable-Phenotype (%) [3]: 0%
- Population Mitochondria Different-Phenotype (%) [3]: 25% and 45%
- Population Mitotic Cells (%) [3]: 61% and 48%
- Population Normal (%) [3]: 96% and 94%
- Population Pyknosed Nuclei (%) [3]: 7% and 10%
- Population Tubulin-Different-Phenotype (%) [3]: 10% and 16%
- Total Cell Count [3]: 660 and 364
- Population Apoptotic (%) [4]: 50% and 54%
- Population Fragmented Nuclei (%) [4]: 12% and 11%
- Population Healthy Nuclei (%) [4]: 77% and 78%
- Population Hoechst High Intensity Objects (%) [4]: 5%
- Population Membrane Permeable-Phenotype (%) [4]: 0% and 1%
- Population Mitochondria Different-Phenotype (%) [4]: 40% and 42%
- Population Mitotic Cells (%) [4]: 50% and 45%
- Population Normal (%) [4]: 94%
- Population Pyknosed Nuclei (%) [4]: 9% and 10%
- Population Tubulin-Different-Phenotype (%) [4]: 32% and 20%
- Total Cell Count [4]: 463 and 534
- Population Apoptotic (%) [5]: 36% and 38%
- Population Fragmented Nuclei (%) [5]: 17% and 16%
- Population Healthy Nuclei (%) [5]: 76%
- Population Hoechst High Intensity Objects (%) [5]: 1% and 2%
- Population Membrane Permeable-Phenotype (%) [5]: 1% and 0%
- Population Mitochondria Different-Phenotype (%) [5]: 16% and 23%
- Population Mitotic Cells (%) [5]: 63% and 61%
- Population Normal (%) [5]: 98% and 97%
- Population Pyknosed Nuclei (%) [5]: 5% and 6%
- Population Tubulin-Different-Phenotype (%) [5]: 8% and 9%
- Total Cell Count [5]: 1114 and 636
- Population Apoptotic (%) [6]: 33% and 23%
- Population Fragmented Nuclei (%) [6]: 17% and 14%
- Population Healthy Nuclei (%) [6]: 75% and 78%
- Population Hoechst High Intensity Objects (%) [6]: 4%
- Population Membrane Permeable-Phenotype (%) [6]: 2% and 1%
- Population Mitochondria Different-Phenotype (%) [6]: 32% and 21%
- Population Mitotic Cells (%) [6]: 66% and 76%
- Population Normal (%) [6]: 95%
- Population Pyknosed Nuclei (%) [6]: 7%
- Population Tubulin-Different-Phenotype (%) [6]: 17% and 11%
- Total Cell Count [6]: 693 and 778

SMILES: CC(C)(C)c1cc(NC(=O)Nc2ccc(-c3cn4c(n3)sc3cc(OCCN5CCOCC5)ccc34)cc2)no1 [QUIZARTINIB]
- Population Apoptotic (%) [1]: 27% and 34%
- Population Fragmented Nuclei (%) [1]: 5%
- Population Healthy Nuclei (%) [1]: 83% and 80%
- Population Hoechst High Intensity Objects (%) [1]: 10% and 6%
- Population Membrane Permeable-Phenotype (%) [1]: 0%
- Population Mitochondria Different-Phenotype (%) [1]: 40% and 58%
- Population Mitotic Cells (%) [1]: 72% and 65%
- Population Normal (%) [1]: 89% and 93%
- Population Pyknosed Nuclei (%) [1]: 11% and 14%
- Population Tubulin-Different-Phenotype (%) [1]: 35% and 26%
- Total Cell Count [1]: 377 and 345
- Population Apoptotic (%) [2]: 53% and 73%
- Population Fragmented Nuclei (%) [2]: 7%
- Population Healthy Nuclei (%) [2]: 71%
- Population Hoechst High Intensity Objects (%) [2]: 23% and 12%
- Population Membrane Permeable-Phenotype (%) [2]: 0%
- Population Mitochondria Different-Phenotype (%) [2]: 78% and 81%
- Population Mitotic Cells (%) [2]: 46% and 26%
- Population Normal (%) [2]: 76% and 87%
- Population Pyknosed Nuclei (%) [2]: 21%
- Population Tubulin-Different-Phenotype (%) [2]: 68% and 63%
- Total Cell Count [2]: 324 and 293
- Population Apoptotic (%) [3]: 41% and 38%
- Population Fragmented Nuclei (%) [3]: 7% and 5%
- Population Healthy Nuclei (%) [3]: 84%
- Population Hoechst High Intensity Objects (%) [3]: 6% and 4%
- Population Membrane Permeable-Phenotype (%) [3]: 0%
- Population Mitochondria Different-Phenotype (%) [3]: 26% and 40%
- Population Mitotic Cells (%) [3]: 58% and 61%
- Population Normal (%) [3]: 93% and 95%
- Population Pyknosed Nuclei (%) [3]: 7% and 10%
- Population Tubulin-Different-Phenotype (%) [3]: 21% and 17%
- Total Cell Count [3]: 491 and 440
- Population Apoptotic (%) [4]: 62% and 69%
- Population Fragmented Nuclei (%) [4]: 8% and 9%
- Population Healthy Nuclei (%) [4]: 79% and 78%
- Population Hoechst High Intensity Objects (%) [4]: 16% and 9%
- Population Membrane Permeable-Phenotype (%) [4]: 0%
- Population Mitochondria Different-Phenotype (%) [4]: 63% and 75%
- Population Mitotic Cells (%) [4]: 37% and 30%
- Population Normal (%) [4]: 83% and 90%
- Population Pyknosed Nuclei (%) [4]: 12% and 11%
- Population Tubulin-Different-Phenotype (%) [4]: 57% and 50%
- Total Cell Count [4]: 413 and 321
- Population Apoptotic (%) [5]: 21%
- Population Fragmented Nuclei (%) [5]: 12% and 10%
- Population Healthy Nuclei (%) [5]: 80% and 82%
- Population Hoechst High Intensity Objects (%) [5]: 3% and 2%
- Population Membrane Permeable-Phenotype (%) [5]: 2% and 0%
- Population Mitochondria Different-Phenotype (%) [5]: 11% and 24%
- Population Mitotic Cells (%) [5]: 78%
- Population Normal (%) [5]: 96% and 97%
- Population Pyknosed Nuclei (%) [5]: 6%
- Population Tubulin-Different-Phenotype (%) [5]: 15% and 18%
- Total Cell Count [5]: 851 and 566
- Population Apoptotic (%) [6]: 57% and 58%
- Population Fragmented Nuclei (%) [6]: 9% and 11%
- Population Healthy Nuclei (%) [6]: 77% and 73%
- Population Hoechst High Intensity Objects (%) [6]: 9% and 12%
- Population Membrane Permeable-Phenotype (%) [6]: 1% and 0%
- Population Mitochondria Different-Phenotype (%) [6]: 40% and 59%
- Population Mitotic Cells (%) [6]: 42% and 41%
- Population Normal (%) [6]: 90% and 87%
- Population Pyknosed Nuclei (%) [6]: 12% and 14%
- Population Tubulin-Different-Phenotype (%) [6]: 35% and 37%
- Total Cell Count [6]: 583 and 392
